Bioassay records as filed in PubChem BioAssay.
MrgX1 agonist = activates human MrgX1 receptor signaling; Q96LB2; MrgX1-HEK293 cells, Fluo-4 calcium fluorescence, agonist mode; hits give high values; B-score at 10 µM; hit rate 0.44% among 310,000;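 active means calcium response B-score plate-corrected fluorescence ratio at least 3 library SD, with starting fluorescence B-score inside 5 SD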
Target sequence (Q96LB2 whole entry, looked up): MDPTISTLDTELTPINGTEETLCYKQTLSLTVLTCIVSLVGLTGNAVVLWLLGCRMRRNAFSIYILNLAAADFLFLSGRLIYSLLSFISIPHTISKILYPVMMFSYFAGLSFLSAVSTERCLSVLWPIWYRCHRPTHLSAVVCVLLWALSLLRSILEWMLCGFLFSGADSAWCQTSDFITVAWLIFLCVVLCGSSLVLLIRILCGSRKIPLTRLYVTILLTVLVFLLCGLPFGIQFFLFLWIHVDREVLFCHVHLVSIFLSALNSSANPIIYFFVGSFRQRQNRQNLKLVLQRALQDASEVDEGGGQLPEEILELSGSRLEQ
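Assay system: MrgX1-expressing HEK293 cells / Amount: fifteen thousand cells per well / Doses: test compound in the initial addition of three / Timing: cells plated overnight, dye loaded 0.5 h 37 °C, 0.5 h room temperature / Technique: kinetic calcium dye fluorescence, Fluo-4 NW / Control set: positive and negative controls per plate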
MrgX1 antagonist = human MrgX1 receptor antagonism, primary screen; Q96LB2; MRGX1-HEK293 calcium flux, Fluo-4, BAM8-22 antagonism; hits give low values; B-score at 10 µM; hit rate 1.3% among 310,000; AID 588676;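 active means calcium-response B-score plate-corrected more than 3 library SD below zero, starting fluorescence within 5 deviations, no agonist response on first addition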;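 further: peak minus trough fluorescence over baseline after final BAM8-22 challenge near maximal dose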
RGS4 inh = human RGS4 inhibition | P49798 | HEK293 M3R/RGS4 inducible, Fluo-4 calcium flux; hits give high values; triggered by carbachol at its EC20 | B-score at 10 µM | hit rate 0.45% among 310,000 | AID 463165;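 active means B-score, a plate-corrected calcium signal, over three deviations above library mean, with baseline fluorescence within five deviations of library mean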;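 further: RGS4 expression induced by doxycycline in cells with stable M3 receptor; B-score is computed from the integrated fluorescence ratio over baseline after carbachol; higher B-score means a larger calcium signal and so more RGS4 inhibition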
Target sequence (P49798 whole entry, looked up): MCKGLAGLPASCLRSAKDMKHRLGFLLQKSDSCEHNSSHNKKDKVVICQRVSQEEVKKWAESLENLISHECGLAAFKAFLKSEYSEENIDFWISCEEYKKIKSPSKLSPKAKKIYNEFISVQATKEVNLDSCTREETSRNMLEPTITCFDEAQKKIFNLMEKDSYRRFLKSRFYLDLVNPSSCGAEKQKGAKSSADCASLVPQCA
RGS4 act = potentiators or activators of RGS4. B-score at 10 µM. AID 463111. HEK293 M3R/inducible RGS4, carbachol calcium flux Fluo4; hits give low values. hit rate 0.92% among 310,000;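 active means B-score of the integrated calcium signal more than 4 SD below the library mean, with starting fluorescence not abnormally high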;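 further: negative B-score means reduced calcium response which marks RGS4 activation or potentiation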
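Assay system: HEK293 FlpIn-TREx cells, stable M3R, doxycycline-inducible RGS4 / Probe or stimulus: carbachol, ECmax concentration / Times: overnight RGS4 induction, 30 min dye load 37 °C, 20 min compound RT / Signal: kinetic calcium fluorescence imaging with Fluo4-AM dye, 2 µM / Measure: Agonist-evoked peak-minus-minimum fluorescence over baseline, integrated ratio, B score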
MrgX1 allo act = allosterically activates human MrgX1 receptor signaling. Q96LB2. MrgX1-HEK293, Fluo-4 calcium flux, FDSS; hits give high values. B-score at 10 µM. hit rate 0.63% among 310,000. AID 588675;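 active means plate-corrected calcium response at least 3 library SD above typical, normal starting fluorescence, not activating the receptor alone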;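 further: compound read alongside a low EC10 to EC30 dose of BAM8-22 agonist; peak minus trough fluorescence over baseline measured at the second addition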
Active calls of the source: *; i = inactive; . = no result shown. Only some compounds are listed: those with a hit (about 3.5% of all), similar ones and a draw of the others.

SMILES	MrgX1 agonist	MrgX1 antagonist	RGS4 inh	RGS4 act	MrgX1 allo act
Cc1ccc(S(=O)(=O)N2CCOCC2)cc1C(=O)c1nccn1C	i	i	i	i	i
CCCCCC(=O)Nc1ccc(C(=O)CN2C(=O)NC3(CCCCCC3)C2=O)cc1	i	i	i	i	i
Cc1cc(=O)[nH]c(SCc2nnnn2-c2ccc(Cl)cc2)n1	i	i	i	i	i
Cc1cc(Nc2cccc(F)c2)nc(-c2ccccc2O)n1	i	i	i	i	i
CCN(CC)c1ccc(/C=N/N2C(C)CCCC2C)c(O)c1 (stereo not given)	i	i	i	i	7.7*
CCOC(=O)C1=C(C)N=c2s/c(=C/c3ccc(OCC(=O)O)cc3)c(=O)n2C1c1ccc(F)cc1 (stereo not given)	i	i	i	-8.3*	i
O=C(/C=C/c1ccccc1)Nc1cccnc1	i	i	i	i	i
C=CCc1ccccc1OCC(=O)NNC(=S)NCc1ccccc1	i	i	i	-7*	i
Cc1cc(/C=C2\C(=N)N3C(SCc4ccccc4)=NSC3=NC2=O)c(C)n1Cc1ccccc1	i	i	i	i	i
Cc1cc(N/N=C/c2cccc(Cl)c2)nc(NCc2ccccc2)n1	i	i	i	-7.7*	i
COc1ccc(-c2ccccc2NC(=O)C2CCCN(Cc3ccc(C)o3)C2)cc1 (stereo not given)	i	i	i	i	i
CCCc1nc2ccccc2c(=O)n1NC(=O)c1c(O)c2cccc3c2n(c1=O)CCC3	i	-5.7*	i	i	i
COc1ccc(Br)cc1C(C[N+](=O)[O-])c1c(N)n(C)c(=O)n(C)c1=O (stereo not given)	i	i	i	i	i
COc1cccc(CN2CCN(C(=O)c3cc(-c4ccncc4)nc4ccc(C)cc34)CC2)c1	i	i	i	-7*	i
COc1cc(/C=C2/SC(=Nc3ccc(O)cc3)NC2=O)ccc1O	i	-5*	i	i	i
CC1=CC(=O)C(C(C)C)=C/C1=N\OC(=O)c1cccc2nc(C)oc12	i	-5*	i	i	i
CCNC(=S)N/N=C/c1sccc1C	i	i	i	i	i
CCC(O)(CCN1CCCCC1)c1ccccc1 (stereo not given)	i	i	i	-7*	i
Cc1ccc(-c2csc3ncnc(NCCC(=O)O)c23)cc1	i	i	i	i	i
CN(C)CCCN(C(=O)c1ccc(C(=O)c2ccccc2)cc1)c1nc2cc3c(cc2s1)OCCO3	i	i	i	-8.8*	i
Nc1c(C(=O)N/N=C/c2cccnc2)oc2nc(-c3ccccc3)cc(-c3ccco3)c12	i	-6.2*	i	-8.9*	i
CC1(c2ccccc2)NC(=O)N(CC(=O)Nc2ccc3c(c2)OCO3)C1=O (stereo not given)	i	i	i	i	i
C#CCOCCOCCOCCNc1nc(N2CCN(C(=O)CCCCCCCCCCNC(=O)[C@H](CCCCN)n3cc(CCCC(=O)O)nn3)CC2)nc(N2CCN(C(=O)CCCCCCCCCCNC(=O)[C@H](CCCN=C(N)N)n3cc(C[C@@H](C)CC)nn3)CC2)n1	40*	i	.	.	i
O=C(CCl)N=c1sccn1Cc1ccccc1Cl	i	i	i	-7.3*	i
COc1ccccc1C(=O)Nc1nnc(-c2ccccc2)s1	i	i	i	i	i
SMILES	MrgX1 agonist	MrgX1 antagonist	RGS4 inh	RGS4 act	MrgX1 allo act
CCCOC(=O)/C(C(N)=NCc1ccccc1)=C(\O)OCCC	28*	i	i	i	i
Nc1nc(-c2ccccc2)c(-c2ccccc2)n1N	i	i	i	i	9.3*
COc1ccc(NC(=O)CSc2nccn2Cc2ccc(F)cc2)cc1	i	i	i	i	i
CCc1cc[n+](-c2nc3ccccc3nc2[N-]S(=O)(=O)c2ccc(Br)s2)cc1	i	-6.5*	i	i	i
Cc1sc2nc(SCC(=O)N3CCCC3)[nH]c(=O)c2c1C	i	i	i	i	i
CCn1cc([N+](=O)[O-])nc1C	i	-7.5*	i	i	i
CCN1CCC2(CC1)N=C(c1ccc(F)cc1)C(=S)N2	i	i	i	-7.4*	i
Cc1ccc(S(=O)(=O)N2CC(C)N(C(=O)N3CCOCC3)C2C)cc1 (stereo not given)	i	i	i	i	i
Cc1ccc(NC(=O)CCNC(=O)c2ccc([N+](=O)[O-])cc2)cc1C	i	i	i	i	i
Cc1nccn1CC(=O)N/N=C/c1cc(Br)cs1	i	-5.3*	i	i	i
NC(=O)c1ncn([C@@H]2O[C@H](CO)[C@@H](O)[C@H]2O)c1O	i	-9*	i	i	i
COc1cc(C(c2c(O)nc(SC)[nH]c2=O)c2c(O)nc(SC)[nH]c2=O)cc(OC)c1OC	i	-4.7*	i	i	i
COc1ccc2oc(C(=O)OCC(=O)Nc3ccccc3)c(C)c2c1	i	i	i	i	i
CC1(C)CC[C@]2(C(=O)O)CC[C@]3(C)C(=CC[C@@H]4[C@@]5(C)CC[C@H](O)C(C)(C)[C@@H]5CC[C@]43C)[C@@H]2C1	i	i	.	.	i
Cc1ccc2nc(NC(=O)C3CCCN3C(=O)OC(C)(C)C)sc2c1 (stereo not given)	i	i	i	i	i
CCN(CC)CCCNC(=O)c1ccc(N2CCCCC2)c(NS(=O)(=O)c2ccc(C)cc2)c1	27*	i	i	i	i
CC(=O)NC(Cc1cc(C)ccc1C)C(=O)N1CCN(C(=O)c2ccc([N+](=O)[O-])cc2)CC1 (stereo not given)	i	i	i	i	i
Cc1ccc(S(=O)(=O)N2[C@@H](c3ccc(Cl)cc3)C(C(=O)O)=CC[C@H]2c2cccc(C)c2)cc1	i	i	.	.	i
CCCCC[C@H](O)/C=C/[C@H]1CCC(=O)[C@@H]1CCCCCCC(=O)N1CCCCC1CO (stereo not given in full)	48*	i	i	-8.5*	i
COC(=O)c1ccc(NC(=S)NCCc2cccc(C)c2)cc1	i	i	i	i	i
COc1ccccc1C(=O)COC(=O)c1cc([N+](=O)[O-])ccc1N1CCOCC1	i	i	i	i	i
